# Laboratory results: article PMC5743405 (International Journal of Oncology, 2017)
# Read-outs that look alike come from different tables or passages of the source.
# Columns and labels:
# CHRM5 = assay: PathHunter β-arrestin; format: cell-based; details: 6 μM
# Method in brief: (§1)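 Engineered cells express the receptor fused to one β-galactosidase fragment (ED) and β-arrestin fused to the complementing fragment (EA). Receptor activation recruits β-arrestin, which restores enzyme activity, and this is read by chemiluminescence (RLU). Agonist % activity is 100% × (test − vehicle)/(maximal control ligand − vehicle). Antagonist mode is challenged with an EC80 control agonist, and % inhibition is 100% × (1 − (test − vehicle)/(EC80 − vehicle)). Hits require >30% activity or >35% inhibition, plus a 3×SD RLU margin.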
# [1] = tested on: G1/S phase cell cycle progression; details: chondrosarcoma, cited from earlier work
# TACR2 = assay: PathHunter β-arrestin; format: cell-based; details: agonist mode, 6 μM
# TLR10 = assay: western blot, JJ012 cells; format: cell-based, human; details: vs untreated control, overnight incubation
# nuclear receptor = assay: PathHunter NHR assays, nhrMAX panel, agonist mode; format: cell-based; details: summary of Table IV
# Method in brief: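 Enzyme fragment complementation: a ligand-activated NHR moves to the nucleus and recruits a steroid receptor co-activator peptide fusion, restoring β-galactosidase, read by chemiluminescence. Agonist interaction measured over 6 h. Hit requires >30% activity and mean RLU above baseline RLU + 3 × baseline SD.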
# CCR10 = assay: PathHunter β-arrestin; format: cell-based; details: antagonist mode, 6 μM
# Method in brief: (§2)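 β-Arrestin recruitment assay: the enzyme acceptor is fused to β-arrestin and the ED fragment to the GPCR. Recruitment restores β-galactosidase, read by chemiluminescence. % activity = 100% × (test − vehicle)/(max control ligand − vehicle). % inhibition = 100% × (1 − (test − vehicle)/(EC80 control − vehicle)). An agonist hit needs >30% activity and RLU > baseline + 3×SD. An antagonist hit needs >35% inhibition and RLU < EC80 RLU − 3×SD.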
# P2RY1 = assay: PathHunter β-arrestin; format: cell-based; details: 6 μM
# Method in brief: (§3)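 β-Arrestin recruitment to GPCR read by β-galactosidase fragment complementation and chemiluminescence. Agonist: % = 100 × (test − vehicle)/(max control ligand − vehicle), hit at >30% and RLU > baseline + 3 SD. Antagonist, against EC80 agonist: % inhibition = 100 × (1 − (test − vehicle)/(EC80 − vehicle)), hit at >35% and RLU < EC80 − 3 SD.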
# ADRB2 = assay: PathHunter β-arrestin; format: cell-based; details: 6 μM
# Method in brief: as §2
# CHRM1 = assay: PathHunter β-arrestin; format: cell-based; details: 6 μM
# Method in brief: as §1
# F2R = assay: PathHunter β-arrestin; format: cell-based; details: agonist mode, 6 μM
# Method in brief: as §1
# CRHR2 = assay: PathHunter β-arrestin; format: cell-based; details: antagonist mode, 6 μM
# Method in brief: as §1
# NMU1R = assay: PathHunter β-arrestin; format: cell-based; details: 6 μM
# Method in brief: (§4)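 Vendor-run (DiscoveRx) PathHunter enzyme fragment complementation. β-Arrestin carries the EA fragment and the receptor carries ED; recruitment restores β-gal activity, read by chemiluminescence (RLU). Agonist % activity = vehicle-subtracted RLU relative to max control ligand (gpcrMAX) or to vehicle (orphanMAX). Antagonist % inhibition = 100% × (1 − vehicle-subtracted sample RLU / vehicle-subtracted EC80 agonist control RLU).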
# MRGPRX2 = assay: PathHunter β-arrestin; format: cell-based; details: antagonist mode, 6 μM
# Method in brief: as §4
# TBXA2R = assay: PathHunter β-arrestin; format: cell-based; details: 6 μM
# Method in brief: as §3
# EDG7 = assay: PathHunter β-arrestin; format: cell-based; details: antagonist mode, 6 μM
# Method in brief: as §1
# NPY2R = assay: PathHunter β-arrestin; format: cell-based; details: antagonist mode, 6 μM
# Method in brief: as §4
# P2RY11 = assay: PathHunter β-arrestin; format: cell-based; details: 6 μM
# Method in brief: as §3
# TLR5 = assay: western blot, JJ012 cells; format: cell-based, human; details: vs untreated control, overnight incubation
# P2RY2 = assay: PathHunter β-arrestin; format: cell-based; details: 6 μM
# Method in brief: as §3
# TACR3 = assay: PathHunter β-arrestin; format: cell-based; details: antagonist mode, 6 μM
# TET1/2 and SOCS3 = details: human chondrosarcoma; ref previously reported ([8],[9]); cited from earlier work
# PTGER3 = assay: PathHunter β-arrestin; format: cell-based; details: 6 μM
# Method in brief: as §3
# HCRTR2 = assay: PathHunter β-arrestin; format: cell-based; details: antagonist mode, 6 μM
# Method in brief: as §4
# EDG3 = assay: PathHunter β-arrestin; format: cell-based; details: antagonist mode, 6 μM
# Method in brief: as §1
# ADRA2B = assay: PathHunter β-arrestin; format: cell-based; details: antagonist mode, 6 μM
# Method in brief: as §2
# AGTRL1 = assay: PathHunter β-arrestin; format: cell-based; details: agonist mode, 6 μM
# Method in brief: as §2
# GLP2R = assay: PathHunter β-arrestin; format: cell-based; details: agonist mode, 6 μM
# Method in brief: as §4
# TLR6 = assay: RT2 qPCR primer assay, JJ012 cells; format: cell-based, human
# Method in brief: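 RNA was extracted, checked by spectrophotometry and reverse-transcribed. Custom RT2 SYBR-Green primer assays were run on three samples in technical triplicate. Ct was normalised to mean GAPDH/ACTB, ΔΔCt taken versus control, and fold change = 2^−ΔΔCt.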
# TACR1 = assay: PathHunter β-arrestin; format: cell-based; details: 6 μM
# Method in brief: as §3
# nucleolin = assay: western blot, JJ012 cells; format: cell-based, human; details: vs untreated control, overnight incubation
# MC5R = assay: PathHunter β-arrestin; format: cell-based; details: 6 μM
# Method in brief: as §4
# CALCR-RAMP2 = assay: PathHunter β-arrestin; format: cell-based; details: agonist mode, 6 μM
# Method in brief: as §2
# BDKRB2 = assay: PathHunter β-arrestin; format: cell-based; details: antagonist mode, 6 μM
# Method in brief: as §2
substance,measurement,setting,value
Proline rich polypeptide 1 [PRP-1],% Activity,CHRM5; agonist mode,5%
same,% Inhibition,CHRM5; antagonist mode,−4%
same,cell cycle progression,"[1]; ref [4],[5]",halting G1/S phase cell cycle progression
same,cell cycle progression,[1]; ref [6],halts cell cycle progression in G1/S transition
same,% Activity,TACR2,1%
same,protein expression,TLR10,no indication of PRP-1 effect
same,nuclear receptor agonism,nuclear receptor,neither that this peptide was agonist for orphan receptors (Table III) or agonist/antagonist for nuclear receptor
same,% Inhibition,CCR10,−3%
same,% Activity,P2RY1; agonist mode,−1%
same,% Inhibition,P2RY1; antagonist mode,1%
same,% Activity,ADRB2; agonist mode,3%
same,% Inhibition,ADRB2; antagonist mode,−3%
same,% Activity,CHRM1; agonist mode,1%
same,% Inhibition,CHRM1; antagonist mode,−12%
same,% Activity,F2R,−2%
same,% Inhibition,CRHR2,−2%
same,% Activity,NMU1R; agonist mode,1%
same,% Inhibition,NMU1R; antagonist mode,−3%
same,% Inhibition,MRGPRX2,−8%
same,% Activity,TBXA2R; agonist mode,1%
same,% Inhibition,TBXA2R; antagonist mode,−10%
same,% Inhibition,EDG7,−3%
same,% Inhibition,NPY2R,−2%
same,% Activity,P2RY11; agonist mode,1%
same,% Inhibition,P2RY11; antagonist mode,−12%
same,protein expression,TLR5,PRP-1 did not have any effect
same,% Activity,P2RY2; agonist mode,2%
same,% Inhibition,P2RY2; antagonist mode,−4%
same,% Inhibition,TACR3,−1%
same,expression of TET1/2 and SOCS3,TET1/2 and SOCS3,significant upregulation
same,% Activity,PTGER3; agonist mode,1%
same,% Inhibition,PTGER3; antagonist mode,−2%
same,% Inhibition,HCRTR2,−1%
same,% Inhibition,EDG3,1%
same,% Inhibition,ADRA2B,2%
same,% Activity,AGTRL1,1%
same,% Activity,GLP2R,1%
same,gene expression,"TLR6; 1 μg/ml PRP-1, heat map, vs nontreated control, technical triplicates",high expression
same,fold change (∆Ct),TLR6; qRT-PCR,did not report significant fold change
same,% Activity,TACR1; agonist mode,1%
same,% Inhibition,TACR1; antagonist mode,−2%
same,protein expression,nucleolin,no changes in nucleolin protein expression
same,% Activity,MC5R; agonist mode,2%
same,% Inhibition,MC5R; antagonist mode,−5%
same,% Activity,CALCR-RAMP2,2%
same,% Inhibition,BDKRB2,5%
